This is an account of results in article PMC6097486 (International Journal of Biological Sciences, 2018).

In one data set the test system is NSCLC. The settings on record: ref [7]-[9]; cited from earlier work.
The conditions of data set [1]: ref [10]; cited from earlier work.
The next data set concerns CAM. The experiment in a line: Chick chorioallantoic membrane. The class given is in vivo. The settings on record: FGF2 10 ng/ml alone, 24 h. In outline:
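Test peptide applied with FGF2 (10 ng/ml) onto the CAM surface on day 8 of egg incubation. Incubation continued for 24 h, then the CAM surface was photographed to assess angiogenesis.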

In data set [2] the test system is FGFR1-ERK1/2 MAPK signaling pathway. In words: FGFR1-ERK1/2 MAPK signaling activation by FGF2. The class given is cell-based, human. The note with it: stimulation with FGF2; A549 and NCI-H460 cells. The method, boiled down:
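A549 and NCI-H460 cells (FGFR1-high human NSCLC) grown in DMEM/high glucose with 10% FBS at 37°C, 5% CO₂. Treatment 2 h; FGFR1 inhibitor PD173074 (100 nM) as positive control. Lysate protein (30 µg) run on 10% SDS-PAGE, transferred to PVDF, blocked in 8% nonfat milk/TBST. Probed for pFGFR1 and pERK1/2 (1:1000), normalised to β-actin.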

The next data set has as its system A549 cells. The experiment in a line: Tube formation assay on matrigel, A549 cells. The class given is cell-based, human. The settings on record: FGF2 10 ng/ml alone, 6 h, versus control (###P < 0.001).
The next data set deals with FGFR1. In words: Competitive elution of phage clones by FGF2. It counts as binding. The settings on record: 2 µg/ml FGF2, RT 1 h, 450 nm. In outline: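 Phage clones (2 × 10^11 pfu/well) and control vcsM13 phage incubated on FGFR1 at RT for 1 h. Competitive elution with FGF2 (2 µg/ml) at RT for 1 h. Detection with anti-M13 mAb (37°C, 1 h), then goat anti-mouse IgG-HRP (37°C, 30 min) and TMB substrate. Absorbance read at 450 nm.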

The nature of data set [3]: Gross toxicity and body weight in A549 xenograft nude mice. The note with it: 5 mg/kg/day i.p., 28 days. The class given is in vivo, BALB/cA nude mice. In outline: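 Female athymic nu/nu BALB/cA mice, 7 weeks old, SPF housing, received subcutaneous A549 cells (2 × 10^6 cells in 200 μL saline, mixed 1:1 with matrigel) into upper and lower back. Two days later, test compound in saline was given i.p. for 28 days; controls got the same volume of saline. Body weight was recorded weekly.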

In a further data set the target is T1, human FGFR1 protein (human, UniProt P11362 22-376).
T1 sequence (looked up): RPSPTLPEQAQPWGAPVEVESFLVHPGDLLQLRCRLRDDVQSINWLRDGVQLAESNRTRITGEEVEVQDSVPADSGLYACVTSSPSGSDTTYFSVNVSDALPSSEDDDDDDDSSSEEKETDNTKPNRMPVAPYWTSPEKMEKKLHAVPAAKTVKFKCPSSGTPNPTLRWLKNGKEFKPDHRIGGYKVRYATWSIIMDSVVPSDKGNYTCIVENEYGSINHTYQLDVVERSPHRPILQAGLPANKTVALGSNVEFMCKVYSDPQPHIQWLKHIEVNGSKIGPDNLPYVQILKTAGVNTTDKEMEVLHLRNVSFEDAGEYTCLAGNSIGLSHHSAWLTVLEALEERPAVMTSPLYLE
The experiment in a line: SPR. For orientation: Surface plasmon resonance follows binding to a sensor surface in real time, without labels.

Where no end group is shown, it is not given here.

In the case of `COc1cc(OC)cc(-c2cc3cnc(N)nc3nc2NC(=O)NC(C)(C)C)c1` [PD166866], the “growth of NSCLC” value with NSCLC was “suppress the growth of NSCLC”.
As to `CCN(CC)CCCCNc1ncc2cc(-c3cc(OC)cc(OC)c3)c(NC(=O)NC(C)(C)C)nc2n1` [PD173074], in the data set on NSCLC, the “growth of NSCLC” value is “suppress the growth of NSCLC”. For the same molecule, the “toxicity / clinical progress” value in data set [1] is listed as “failed to enter phase II clinical trials due to their high toxicities”.
For `Cc1c[nH]c(/C=C2\C(=O)Nc3ccccc32)c1CCC(=O)O` [SU5402], the “growth of NSCLC” value with NSCLC is on record as “suppress the growth of NSCLC”. The “toxicity / clinical progress” value in data set [1] was “failed to enter phase II clinical trials due to their high toxicities”.
For “FGF2: Specific ligand of FGFR1 (PeproTech)”, the angiogenesis entry in the data set with CAM is listed as “significantly induce angiogenesis”. Also, the “activation of FGFR1-ERK1/2 MAPK signaling pathway” value in data set [2] was “evident”. In addition, in the data set on A549 cells, the tube formation result is listed as “significantly induce tube formation”. Also, the “elution efficiency for the phage clones” value with FGFR1 is reported as “high elution efficiency”.
Consider FHDAWPNLSKSS [R1-P2], for which the toxicity observed result in data set [3] (n = 5) was “no remarkable toxicity observed”. The “abnormal gross phenotypes including weight loss” value in data set [3] (n = 5, body weight recorded weekly) was “no signs of abnormal gross phenotypes including weight loss”.
For orientation: Kd means the free concentration of one partner at which half of the binding sites on the other are occupied at equilibrium, for simple one-to-one binding. Low values mean higher affinity, high ones lower affinity. Molecule FHDAWPNLSKSS [peptide R1-P2] yielded a Kd with human FGFR1 protein of around 154 nM.
